In brackets after ≈: the same amount, converted by molar mass.
How the values were obtained:
[1] = Cytotoxicity against mouse J774 cells assessed as cell viability at 80 ug/ml by MTT assay; type: cell-based; conditions: read-out: Activity
Method in brief: (§1)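 MTT proliferation assay on uninfected J774 macrophages, run in parallel with the intracellular infection assay at the same three concentrations. Reported as percentage viability.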

[2] = tested on: Mycobacterium tuberculosis; test: Antimicrobial activity against Mycobacterium tuberculosis infected in mouse J774 cells assessed as log reduction of bacterial burden at 8 ug/ml after 7 days; type: functional
Method in brief: (§2)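 J774 cells in RPMI 1640 with L-glutamine/FBS, 2.0*10^5 per well, then switched to 1% FBS. Infected 4 h at MOI 5, washed, drug added for 7 days. At 0 and 7 d, lysed with SDS, DNase-treated and plated on 7H10 agar for CFU. Log reduction is from 0 h to day 7; duplicates, rifampin positive control.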

[3] = Cytotoxicity against mouse J774 cells assessed as cell viability at 0.8 ug/ml by MTT assay; type: cell-based; conditions: read-out: Activity; method in brief: as §1
[4] = tested on: Mycobacterium tuberculosis; test: Antimicrobial activity against Mycobacterium tuberculosis infected in mouse J774 cells assessed as log reduction of bacterial burden at 0.8 ug/ml after 7 days; type: functional; method in brief: as §2
[5] = tested on: Mycobacterium tuberculosis; test: Antimicrobial activity against Mycobacterium tuberculosis infected in mouse J774 cells assessed as log reduction of bacterial burden at 80 ug/ml after 7 days; type: functional; method in brief: as §2
[6] = Cytotoxicity against mouse J774 cells assessed as cell viability at 8 ug/ml by MTT assay; type: cell-based; conditions: read-out: Activity; method in brief: as §1
[7] = Inhibition of Mycobacterium tuberculosis leucyl-tRNA synthetase assessed as reduction of [14C]-L-leucine ligation to tRNA incubated for 5 mins by scintillation counting method in presence of ATP
Method in brief: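 His-tag Ni-NTA-purified M. tuberculosis LeuRS (25 nM) expressed in E. coli Rosetta (DE3). Buffer: 100 mM Tris-HCl pH 8.0, 10 mM MgCl2, 2 mM DTT, 90 µM [14C]-L-leucine, 4 mg/ml E. coli tRNA. Inhibitor (DMSO) preincubated 5 min at 37 °C; started with 2 mM ATP (final). TCA-quenched, scintillation-counted; at least triplicates averaged for IC50.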

[8] = tested on: Mycobacterium tuberculosis; test: Antimicrobial activity against Mycobacterium tuberculosis H37Rv assessed as growth inhibition after 5 days by fluorescence analysis; conditions: 120 h
[9] = target: Leucine--tRNA ligase, cytoplasmic (Homo sapiens, UniProt Q9P2J5); test: Inhibition of human leucyl-tRNA synthetase assessed as reduction of [14C]-L-leucine ligation to tRNA incubated for 5 mins by scintillation counting method in presence of ATP
Chain of Leucine--tRNA ligase, cytoplasmic (Q9P2J5 whole entry): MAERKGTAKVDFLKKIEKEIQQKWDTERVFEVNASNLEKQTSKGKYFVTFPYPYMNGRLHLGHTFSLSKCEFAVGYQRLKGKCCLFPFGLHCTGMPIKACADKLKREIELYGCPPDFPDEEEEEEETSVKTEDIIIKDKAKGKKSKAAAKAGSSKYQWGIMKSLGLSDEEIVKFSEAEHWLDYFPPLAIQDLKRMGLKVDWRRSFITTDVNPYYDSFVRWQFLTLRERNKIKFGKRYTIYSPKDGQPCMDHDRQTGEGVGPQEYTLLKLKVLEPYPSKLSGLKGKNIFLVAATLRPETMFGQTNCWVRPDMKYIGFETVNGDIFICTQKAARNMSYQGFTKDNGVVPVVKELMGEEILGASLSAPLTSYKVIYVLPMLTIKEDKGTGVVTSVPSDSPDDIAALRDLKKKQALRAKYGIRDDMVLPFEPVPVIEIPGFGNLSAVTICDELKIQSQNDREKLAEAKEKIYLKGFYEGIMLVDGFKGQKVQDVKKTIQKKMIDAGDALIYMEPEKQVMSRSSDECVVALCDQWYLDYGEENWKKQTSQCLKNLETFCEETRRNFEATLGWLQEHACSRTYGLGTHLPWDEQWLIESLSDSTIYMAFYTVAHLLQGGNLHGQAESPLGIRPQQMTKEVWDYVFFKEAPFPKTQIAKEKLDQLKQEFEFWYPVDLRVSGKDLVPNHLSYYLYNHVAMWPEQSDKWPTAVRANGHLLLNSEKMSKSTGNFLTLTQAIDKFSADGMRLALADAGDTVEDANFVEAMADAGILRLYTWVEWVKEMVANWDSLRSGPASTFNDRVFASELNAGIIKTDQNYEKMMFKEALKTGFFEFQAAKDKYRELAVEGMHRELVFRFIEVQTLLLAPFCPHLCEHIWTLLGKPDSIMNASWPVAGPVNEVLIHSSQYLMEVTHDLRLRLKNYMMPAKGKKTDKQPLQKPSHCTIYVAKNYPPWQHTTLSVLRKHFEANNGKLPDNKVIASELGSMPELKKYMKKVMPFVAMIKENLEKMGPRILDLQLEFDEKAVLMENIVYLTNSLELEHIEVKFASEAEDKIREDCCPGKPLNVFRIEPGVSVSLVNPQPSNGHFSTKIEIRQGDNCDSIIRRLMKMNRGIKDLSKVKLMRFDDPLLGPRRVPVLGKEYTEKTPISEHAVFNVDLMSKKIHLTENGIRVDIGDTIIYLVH

CO[C@H]1/C=C/O[C@@]2(C)Oc3c(C)c(O)c4c(O)c(c(/C=N/N5CCN(C)CC5)c(O)c4c3C2=O)NC(=O)/C(C)=C\C=C\[C@H](C)[C@H](O)[C@@H](C)[C@@H](O)[C@@H](C)[C@H](OC(C)=O)[C@@H]1C [RIFAMPIN]
viability at 80 ug/ml [1]: 73% | Activity [2]: 2.39 deltalog10CFU | viability at 0.8 ug/ml [3]: 95% | Activity [4]: 1.06 deltalog10CFU | Activity [5]: 2.86 deltalog10CFU | viability at 8 ug/ml [6]: 85%

COc1cc(/C=N/Nc2nc(-c3ccc(Cl)cc3Cl)cs2)ccc1O
IC50 [7]: > 20 µM

COc1cc(/C=N/Nc2nc(-c3cccc([N+](=O)[O-])c3)cs2)ccc1O
IC50 [8]: > 200 µM | IC90 [8]: > 200 µM | MIC [8]: > 200 µM | IC50 [7]: 15.9 µM

CC(/C=C1\SC(=S)N(CCC(=O)Nc2ccc(O)cc2)C1=O)=C\c1ccccc1
IC50 [7]: 22.2 µM

COc1cc(/C=N\Nc2nc(-c3ccc([N+](=O)[O-])cc3)cs2)cc([N+](=O)[O-])c1O
IC50 [8]: 20.6 µM | IC90 [8]: 28.8 µM | MIC [8]: 50 µM (≈ 20.8 µg/mL) | IC50 [7]: 8 µM | IC50 [9]: 45.8 µM

O=C(O)c1ccc(/C=N/Nc2nccs2)cc1
IC50 [7]: > 20 µM

COc1cc(/C=N/Nc2nc(-c3cccc([N+](=O)[O-])c3)cs2)cc(Br)c1O
IC50 [7]: > 20 µM

O=[N+]([O-])c1ccc(-c2csc(N/N=C\c3ccc(O)c([N+](=O)[O-])c3)n2)cc1
IC50 [8]: > 100 µM | IC90 [8]: > 100 µM | IC50 [7]: 20 µM

Oc1ccc(/C=N/Nc2nc(-c3ccccc3)c(-c3ccccc3)s2)cc1
IC50 [7]: > 20 µM

COc1cc(/C=N/Nc2nccs2)cc(OC)c1O
IC50 [7]: > 20 µM

CCOC(=O)Cc1csc(N/N=C/c2cc(Br)c(O)c(Br)c2)n1
IC50 [7]: > 20 µM

CCOC(=O)c1sc(N/N=C/c2ccc(O)c(OC)c2)nc1C
IC50 [8]: 59 µM | IC90 [8]: > 200 µM | MIC [8]: 81 µM (≈ 27.2 µg/mL) | IC50 [7]: 11.4 µM | IC50 [9]: 116 µM

COc1cc(/C=N/Nc2nc(C)cs2)cc(Br)c1O
IC50 [7]: > 20 µM

O=[N+]([O-])c1cc(/C=N\Nc2nccs2)ccc1O
IC50 [8]: 59.4 µM | IC90 [8]: > 100 µM | IC50 [7]: 20 µM

COc1cc(/C=N/Nc2nc(-c3cccc([N+](=O)[O-])c3)cs2)cc(OC)c1O
IC50 [7]: > 20 µM

COc1cc(/C=N/Nc2nc(-c3ccccc3)cs2)cc(Br)c1O
IC50 [7]: > 20 µM

CC(=O)c1sc(N/N=C/c2cc(Br)ccc2O)nc1C
IC50 [7]: > 20 µM

CC(/C=C1\SC(=S)N(CCC(=O)Nc2ccc(C(=O)O)c(O)c2)C1=O)=C\c1ccccc1
IC50 [7]: > 50 µM

O=[N+]([O-])c1cccc(-c2csc(N/N=C/c3cccc(O)c3)n2)c1
IC50 [7]: > 20 µM

O=[N+]([O-])c1cccc(-c2csc(N/N=C/c3ccccc3O)n2)c1
IC50 [7]: > 20 µM

COc1cc(/C=N/Nc2nc(-c3ccc(Br)cc3)cs2)cc(OC)c1OC
IC50 [7]: > 20 µM

COc1cc(/C=N/Nc2nc(-c3ccc(Cl)cc3)cs2)cc(Br)c1O
IC50 [8]: 200 µM | IC90 [8]: > 200 µM | MIC [8]: > 200 µM | IC50 [7]: 4.54 µM | IC50 [9]: 27.6 µM

O=[N+]([O-])c1ccc(-c2csc(N/N=C/c3cc(Br)cc(Br)c3O)n2)cc1
IC50 [8]: 86 µM | IC90 [8]: > 200 µM | MIC [8]: > 200 µM | IC50 [7]: 19.3 µM

Cc1nc(N/N=C/c2ccc(O)cc2)sc1C
IC50 [7]: > 20 µM

COc1ccc(/C=N/Nc2nc(-c3ccccc3)c(-c3ccccc3)s2)cc1O
IC50 [7]: > 20 µM

O=[N+]([O-])c1ccc(-c2csc(N/N=C/c3cc(Br)c(O)c(Br)c3)n2)cc1
IC50 [8]: 130 µM | IC90 [8]: > 200 µM | MIC [8]: > 200 µM | IC50 [7]: 2.27 µM | IC50 [9]: 18.7 µM

COc1cc(/C=N\Nc2nc(-c3ccc(Br)cc3)cs2)cc([N+](=O)[O-])c1O
viability at 80 ug/ml [1]: 10% | Activity [2]: 1.42 deltalog10CFU | viability at 0.8 ug/ml [3]: 100% | Activity [4]: 1.96 deltalog10CFU | IC50 [8]: 10 µM | IC90 [8]: 13.5 µM | MIC [8]: 25 µM (≈ 11.2 µg/mL) | IC50 [7]: 6 µM | Activity [5]: 1.2 deltalog10CFU | IC50 [9]: 116 µM | viability at 8 ug/ml [6]: < 10%

COc1cc(/C=N/Nc2nccs2)ccc1O
IC50 [7]: > 20 µM

COc1cc(/C=N/Nc2nc(-c3ccccc3)cs2)cc(OC)c1O
IC50 [7]: > 20 µM

Oc1ccc(Br)cc1/C=N/Nc1nccs1
IC50 [7]: > 20 µM

COc1cc(/C=N/Nc2nc(-c3ccccc3)c(-c3ccccc3)s2)cc(OC)c1O
IC50 [7]: > 20 µM

COc1cc(/C=N/Nc2nc(C)c(C(C)=O)s2)cc(Br)c1O
IC50 [7]: > 20 µM

COc1cc(/C=N/Nc2nccs2)cc(Br)c1O
IC50 [7]: > 20 µM

— ChEMBL document CHEMBL3763142, “Discovery of potent anti-tuberculosis agents targeting leucyl-tRNA synthetase” (Bioorg Med Chem, 2016)
